The test system of assay [1] is Plasmodium falciparum. Description: Antiparasitic activity against Plasmodium falciparum FCR-3.
Assay [2] concerns FM3A. Description: In vitro cytotoxicity in mouse mammary tumor FM3A cells. The assay is classed as functional, cell-based.
Assay [3] concerns FM3A. The assay is described as follows: Selectivity index as EC50 FM3A /EC50 Plasmodium falciparum. The assay is classed as functional.
In assay [4] the test system is FM3A. The assay is described as follows: In vitro cytotoxicity in mouse mammary tumor FM3A cells; Nontoxic at a 1*10^-4 M concentration. The assay is classed as functional, cell-based.
For assay [5], the system named is Mus musculus. Description: In vivo antimalarial activity against Plasmodium berghei NK 65 in mice (Mus musculus) at 20 mg/kg/day. The assay is classed as functional. The method in brief:
(§1)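 Male ICR mice, 5 weeks old, 22-25 g, five per group. Infected iv (tail vein) with 1 × 10⁶ P. berghei NK 65 parasitized erythrocytes in 0.2 mL 0.9% NaCl. Compound in DMSO given ip once daily on days 0-3, first dose 2 h after inoculation. Controls were DMSO-dosed. Day-4 parasitemia counted on Giemsa tail-blood smears (1 × 10⁴ RBCs). Percent suppression relative to controls, mean of five mice.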

Assay [6] has as its system Mus musculus. The assay is described as follows: In vivo antimalarial activity against Plasmodium berghei NK 65 in mice (Mus musculus) at 50 mg/kg/day. The assay is classed as functional. The essentials:
as §1

The test system of assay [7] is Plasmodium falciparum. The assay is described as follows: In vitro antimalarial activity against chloroquine-sensitive Plasmodium falciparum FCR3; Not toxic at 100uM. The assay is classed as functional, organism-based.

SMILES strings stand for the structures.

By EC50 is commonly meant the concentration that produces a half-maximal response. A low value points to greater potency. On to `Fc1ccc(C2OOC3CCCC(c4ccccc4)(OO2)O3)cc1` (stereo not given), for which the EC50 came out at 2800 nM in assay [1] and 17000 nM in assay [2]. In addition, the Selectivity in assay [3] came out at 6.
For `CC(C)(C)C1OOC2CCCC(c3ccccc3)(OO1)O2` (stereo not given), in that order: 17000 nM, 26000 nM and 2.
`O=C(CCC[C@H]1OO[C@H](CCCC(=O)c2ccccc2)OO1)c1ccccc1`: the EC50 entry in assay [4] is “Not toxic”; in assay [1] it was 400 nM. The Growth inhibition in assay [5] was 30%; in assay [6], 40%. Also, in assay [3], the Selectivity is given as greater than 250.
`FC(F)(F)c1ccc(C2OOC(c3ccc(C(F)(F)F)cc3)OO2)cc1` (stereo not given): the EC50 entry in assay [4] and in assay [7] was “Not toxic” in each case.
With `Fc1ccc(C23CCCC(OOC(c4ccccc4)OO2)O3)cc1` (stereo not given), the EC50 in assay [1] was 2900 nM; in assay [2], 8100 nM. The molecule further had a Selectivity in assay [3] of 4.
Consider `C1CCC([C@H]2OO[C@H](C3CCCCC3)OO2)CC1`, for which the Growth inhibition in assay [5] is given as 50%; in assay [6], 96%. The EC50 came out at 200 nM in assay [1] and 11000 nM in assay [2]. The molecule further had a Selectivity in assay [3] of 55.
In the case of `Fc1ccc(C23CCCC(OOC(C4CCCCC4)OO2)O3)cc1` (stereo not given), the EC50 in assay [1] amounted to 150 nM; in assay [2], 2500 nM. In assay [3], this molecule returned a Selectivity of 17.
In the case of `c1ccc([C@H]2OO[C@H](c3ccccc3)OO2)cc1`, the figures for the EC50 result in assay [4] and in assay [1] were “Not toxic” and 1100 nM, respectively. Besides, the figures for the Growth inhibition in assay [5] and in assay [6] were 6% and 50%, respectively. In assay [3], this molecule yielded a Selectivity greater than 91.
As for `O=C(CCC[C@H]1OO[C@@H](CCCC(=O)c2ccccc2)OO1)c1ccccc1`, the EC50 entry in assay [4] is “Not toxic”; in assay [1], 12000 nM. Moreover, the Selectivity in assay [3] is greater than 8.
The like results for `CCCCCCC[C@H]1OO[C@H](CCCCCCC)OO1` were, in that order, “Not toxic”, 1500 nM and greater than 67.
The like results for `COc1ccc(C(=O)CCC[C@H]2OO[C@H](CCCC(=O)c3ccc(OC)cc3)OO2)cc1` were, in that order, “Not toxic”, 20000 nM and greater than 5.
As for `Fc1ccc(C2OOC(c3ccc(F)cc3)OO2)cc1` (stereo not given), the EC50 entry in assay [4] is “Not toxic”; in assay [1], 500 nM. Moreover, the Growth inhibition in assay [5] is on record as 50%; in assay [6], 90%. In addition, in assay [3], the Selectivity is given as greater than 200.
Regarding `COc1ccc(C(=O)CCCC2OOC3CCCC(c4ccc(OC)cc4)(OO2)O3)cc1` (stereo not given), the figures for the EC50 in assay [1] and in assay [2] were 930 nM and 18000 nM, respectively. Besides, the Selectivity in assay [3] came out at 19.
For `FC(F)(F)c1ccccc1C1OOC(c2ccccc2C(F)(F)F)OO1` (stereo not given), in that order: 600 nM, 3000 nM and 5.
As to `C[C@@H]1CC[C@H]2[C@@H](C)C(=O)O[C@@H]3O[C@@]4(C)CC[C@@H]1[C@]32OO4` [ARTEMISININ], the Growth inhibition is recorded as 93% in assay [5] and 100% in assay [6]. For the same molecule, the EC50 is 7.8 nM in assay [1] and 10000 nM in assay [2].
As to `CCC(CC)C1OOC2CCCC(c3ccccc3)(OO1)O2` (stereo not given), the Growth inhibition in assay [5] is 15%; in assay [6], 18%. Besides, the EC50 in assay [1] turned out to be 510 nM; in assay [2], 33000 nM. The Selectivity in assay [3] turned out to be 65.
On to `O=C(CCCC1OOC2CCCC(c3ccccc3)(OO1)O2)c1ccccc1` (stereo not given), for which the EC50 entry is “Not toxic” in assay [4] and 1300 nM in assay [1]. In assay [3], this molecule yielded a Selectivity greater than 77.
Turning to `Fc1ccc(C2OOC3CCCC(c4ccc(F)cc4)(OO2)O3)cc1` (stereo not given), the figures for the EC50 in assay [1] and in assay [2] were 1900 nM and 9000 nM, respectively. In assay [3], this molecule yielded a Selectivity of 5.
For `c1ccc(C23CCCC(OOC(C4CCCCC4)OO2)O3)cc1` (stereo not given), the Growth inhibition in assay [5] came to 0%; in assay [6], 15%. For the same molecule, the EC50 in assay [1] was found to be 210 nM; in assay [2] it was 10000 nM. The same molecule gave a Selectivity in assay [3] of 48.
For the molecule `c1ccc(C2OOC3CCCC(c4ccccc4)(OO2)O3)cc1` (stereo not given), the EC50 in assay [1] stood at 1400 nM; in assay [2], 50000 nM. In addition, the Selectivity in assay [3] is reported as 36.
For `O=C(CCCC1OOC2CCCC(c3ccc(F)cc3)(OO1)O2)c1ccc(F)cc1` (stereo not given), the figures for the EC50 entry in assay [4] and in assay [1] were “Not toxic” and 710 nM, respectively. The Growth inhibition in assay [5] and in assay [6] was 0% throughout. In addition, the Selectivity in assay [3] was greater than 141.
On to `O=C(CCC[C@H]1OO[C@H](CCCC(=O)c2ccc(F)cc2)OO1)c1ccc(F)cc1`, for which the EC50 result in assay [4] is “Not toxic”; in assay [1] it was 510 nM. For the same molecule, the Growth inhibition amounted to 0% in assay [5] and 30% in assay [6]. For the same molecule, in assay [3], the Selectivity is listed as greater than 169.
In the case of `c1ccc(C[C@H]2OO[C@H](Cc3ccccc3)OO2)cc1`, the EC50 entry was “Not toxic” in assay [4] and 14000 nM in assay [1]. Also, the Selectivity in assay [3] was greater than 7.
Turning to `CCCCCCCC1OOC2CCCC(c3ccccc3)(OO1)O2` (stereo not given), the half-maximal effective concentration (EC50) in assay [1] amounted to 1500 nM; in assay [2], 12000 nM.
`COc1ccc(C2OOC(c3ccc(OC)cc3)OO2)cc1` (stereo not given): the EC50 entry is “Not toxic” in assay [4] and 790 nM in assay [1]. In addition, in assay [3], the Selectivity was greater than 127.

The values are drawn from ChEMBL document CHEMBL1132298, “Synthesis and antimalarial activity of cyclic peroxides, 1,2,4,5, 7-pentoxocanes and 1,2,4,5-tetroxanes” (J Med Chem, 1999).
